Experimental data as given in ChEMBL document CHEMBL3112573, “Design, synthesis and evaluation of acridine and fused-quinoline derivatives as potential anti-tuberculosis agents” (Eur J Med Chem, 2014).
In brackets after ≈: the same amount, converted by molar mass. Activity calls are given as the source filed them. No cut-off for these calls is given here.

How the values were obtained:
[1] = tested on: Mycobacterium tuberculosis; experiment: Antimicrobial activity against Mycobacterium tuberculosis H37Rv after 7 days by BacTiter-Glo assay; assay type: functional, organism-based; conditions: 168 h
In short: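 H37Rv in 384-well format, 10-point dose response, compounds serially diluted 1:2 from 100 thru 0.195 (top of range); DMSO carrier as 100% growth control, high amikacin as background, lower amikacin (MIC-approximating) control. After 7 days, equilibrated to room temperature, BacTiter-Glo added, 20 min at room temperature, luminescence (ATP) read.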

[2] = Cytotoxicity against mouse J774 cells assessed as cell viability at 10-fold above MIC relative to control; assay type: cell-based; conditions: read-out: Activity
In short: (§1)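 Uninfected J774 macrophages run in parallel to the infection assay (RPMI 1640, 1% FBS, 37 °C, 5% CO2), exposed to the same three concentrations (mid bracketing primary-screen MIC, ten-fold below and above); MTT proliferation read-out reported as percent viability.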

[3] = Cytotoxicity against mouse J774 cells assessed as cell viability at MIC relative to control; assay type: cell-based; conditions: read-out: Activity; in short: as §1
[4] = Cytotoxicity against mouse J774 cells assessed as cell viability at 10-fold below MIC relative to control; assay type: cell-based; conditions: read-out: Activity; in short: as §1
[5] = tested on: Mycobacterium tuberculosis; experiment: Antimicrobial activity against Mycobacterium tuberculosis H37Rv SRI 1345 infected in mouse J774 cells assessed as intracellular growth inhibition at 10-fold above MIC after 7 days relative to control; assay type: functional
In short: (§2)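 Murine J774 cells in RPMI 1640 + L-glutamine/FBS, 37 °C, 5% CO2; seeded 2.0 × 10^5 per well in 10% FBS, overnight, then 1% FBS to halt division. After 24 h infected with H37Rv at MOI 5 for 4 h, washed; drug at three concentrations (mid bracketing primary-screen MIC, ten-fold below and above) for 7 days. SDS lysis, DNase, plating on 7H10 for CFU; log reduction day 0 to day 7; duplicates, rifampin control.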

[6] = tested on: Mycobacterium tuberculosis; experiment: Antimicrobial activity against Mycobacterium tuberculosis H37Rv SRI 1345 infected in mouse J774 cells assessed as intracellular growth inhibition at MIC after 7 days relative to control; assay type: functional; in short: as §2
[7] = tested on: Mycobacterium tuberculosis; experiment: Antimicrobial activity against Mycobacterium tuberculosis H37Rv SRI 1345 infected in mouse J774 cells assessed as intracellular growth inhibition at 10-fold below MIC after 7 days relative to control; assay type: functional; in short: as §2
[8] = tested on: Mycobacterium tuberculosis; experiment: Antimicrobial activity against Mycobacterium tuberculosis H37Rv SRI 1345 incubated for 7 days under aerobic condition by low-oxygen recovery assay; assay type: functional, organism-based
[9] = tested on: Mycobacterium tuberculosis; experiment: Antimicrobial activity against Mycobacterium tuberculosis H37Rv SRI 1345 incubated for 7 days under anaerobic condition followed by exposure to gaseous condition measured after 7 days by low-oxygen recovery assay; assay type: functional, organism-based
In short: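 Microplates set up as for MIC testing, then held anaerobically (automated jar gassing) 7 days at 37 °C, moved to ambient air with 5% CO2 for 7 days; wells scored visually for turbidity/clearing. Result = lowest concentration visually inhibiting growth. Duplicates with sterility, growth and rifampin or isoniazid controls.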

[10] = tested on: Mycobacterium tuberculosis; experiment: Antimicrobial activity against Mycobacterium tuberculosis H37Rv SRI 1345 assessed as growth inhibition at MIC after 7 days by broth microdilution assay relative to control; assay type: functional
In short: (§3)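 Broth microdilution per CLSI in Middlebrook 7H9 + OADC; ten two-fold dilutions; inoculum targeted 1.0 × 10^6 CFU/mL M. tuberculosis; 37 °C, ~90% humidity, 7 days. Wells scored visually for turbidity, partial or complete clearing; MIC = lowest concentration visually inhibiting growth; percent inhibition at the MIC also recorded. Duplicates; rifampin or isoniazid positive control, medium-only and organism-only controls.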

[11] = tested on: Mycobacterium tuberculosis; experiment: Antimicrobial activity against Mycobacterium tuberculosis H37Rv SRI 1345 assessed as growth inhibition after 7 days by broth microdilution assay; assay type: functional; conditions: H37Rv SRI 1345, 168 h; in short: as §3
[12] = tested on: Mycobacterium tuberculosis; experiment: Bactericidal activity against Mycobacterium tuberculosis H37Rv SRI 1345 after 18 to 24 hrs; assay type: functional; conditions: for MBC: Mycobacterium tuberculosis, H37Rv SRI 1345, read-out: MBC99.9
In short: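 Following MIC testing, diluted aliquots from wells lacking macroscopic growth plated on Middlebrook 7H10 agar, 16–21 days at 37 °C, colonies counted. MBC = lowest concentration giving 99.9% kill over the MIC period (18–24 h); >40 colonies taken as rejection value; uncountable plates reported TNTC.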

**Q.** What does the source list for NNC(=O)c1ccncc1 [ISONIAZID]?
**A.** IC50 [1]: 0.18 µM; IC90 [1]: 0.29 µM

**Q.** For O=C1c2ccccc2-c2nc3ccc([N+](=O)[O-])cc3c(-c3ccccc3)c21, which IC50 [1] is on record?
**A.** Its IC50 is over 100 µM.

**Q.** What about the IC90 [1] of the same compound?
**A.** The IC90 was over 100 µM.

**Q.** With O=[N+]([O-])c1ccc2nc3c(c(-c4ccccc4)c2c1)CCCCC3 as the compound, how does the viability [2] read?
**A.** The viability was under 10%.

**Q.** What about the viability [3] of the same compound?
**A.** Its viability is 79%.

**Q.** And the viability [4]?
**A.** Its viability is 82%.

**Q.** And the “fold change (FC)” value [5]?
**A.** The value was 1.41.

**Q.** And the “fold change (FC)” value [6]?
**A.** The value was 1.19.

**Q.** And the “fold change (FC)” value [7]?
**A.** The value was 1.24.

**Q.** What about the Activity [8] of the same compound?
**A.** The Activity was “Active”.

**Q.** What about the Activity [9] of the same compound?
**A.** The Activity was “Active”.

**Q.** What about the “growth inhibition (GI)” value [10] of the same compound?
**A.** Its value is 76%.

**Q.** What about the MIC [11] of the same compound?
**A.** The MIC was 75 µg/mL (≈ 236 µM).

**Q.** What about the IC50 [1] of the same compound?
**A.** The IC50 was 61.9 µM.

**Q.** And the IC90 [1]?
**A.** The IC90 was 95.4 µM.

**Q.** For CCc1nc(N)nc(N)c1-c1ccc(Cl)cc1 [PYRIMETHAMINE], which IC50 [1] is on record?
**A.** The IC50 was 5 µM.

**Q.** What about the IC90 [1] of the same compound?
**A.** The IC90 was 5 µM.

**Q.** Which results are given for Clc1ccc2nc3c(c(-c4ccccc4)c2c1)Cc1ccccc1-3?
**A.** IC50 [1]: > 100 µM; IC90 [1]: > 100 µM

**Q.** Which IC50 [1] does the source give for Clc1ccc2nc3c(c(-c4ccccc4)c2c1)CCCCC3 here?
**A.** Its IC50 is over 100 µM.

**Q.** And the IC90 [1]?
**A.** The IC90 was over 100 µM.

**Q.** Which viability [2] does the source give for Clc1ccc2nc3c(c(-c4ccccc4)c2c1)CCC3 here?
**A.** The viability was under 10%.

**Q.** And the viability [3]?
**A.** The viability was 79%.

**Q.** And the viability [4]?
**A.** Its viability is 86%.

**Q.** What about the “fold change (FC)” value [5] of the same compound?
**A.** The value was 3.12.

**Q.** What about the “fold change (FC)” value [6] of the same compound?
**A.** Its value is 1.82.

**Q.** What about the “fold change (FC)” value [7] of the same compound?
**A.** Its value is 1.

**Q.** What about the Activity [8] of the same compound?
**A.** The Activity was “Active”.

**Q.** And the Activity [9]?
**A.** The Activity was “Active”.

**Q.** What about the CFU [12] of the same compound?
**A.** The CFU was 0.

**Q.** And the MBC [12]?
**A.** The MBC was 50 µg/mL (≈ 179 µM).

**Q.** What about the “growth inhibition (GI)” value [10] of the same compound?
**A.** Its value is 88%.

**Q.** And the MIC [11]?
**A.** The MIC was 12.5 µg/mL (≈ 44.7 µM).

**Q.** And the IC50 [1]?
**A.** The IC50 was 73.4 µM.

**Q.** And the IC90 [1]?
**A.** Its IC90 is over 100 µM.

**Q.** Which results are given for CC1(C)CC(=O)c2c(nc3ccc([N+](=O)[O-])cc3c2-c2ccccc2)C1?
**A.** IC50 [1]: > 100 µM; IC90 [1]: > 100 µM

**Q.** Which results are given for O=[N+]([O-])c1ccc2nc3c(c(-c4ccccc4)c2c1)Cc1ccccc1-3?
**A.** IC50 [1]: > 100 µM; IC90 [1]: > 100 µM

**Q.** Which results are given for CC[C@@H](CO)NCCN[C@@H](CC)CO [ETHAMBUTOL]?
**A.** IC50 [1]: < 1.56 µM; IC90 [1]: 32.8 µM

**Q.** Which results are given for NCC[C@H](O)C(=O)N[C@@H]1C[C@H](N)[C@@H](O[C@H]2O[C@H](CN)[C@@H](O)[C@H](O)[C@H]2O)[C@H](O)[C@H]1O[C@H]1O[C@H](CO)[C@@H](O)[C@H](N)[C@H]1O [AMIKACIN]?
**A.** IC50 [1]: 0.07 µM; IC90 [1]: 0.08 µM

**Q.** For Clc1ccc2nc3c(c(-c4ccccc4)c2c1)CCCC3, which IC50 [1] is on record?
**A.** Its IC50 is over 100 µM.

**Q.** What about the IC90 [1] of the same compound?
**A.** Its IC90 is over 100 µM.

**Q.** What does the source list for CC1(C)CC(=O)c2c(nc3ccc(Cl)cc3c2-c2ccccc2)C1?
**A.** IC50 [1]: > 100 µM; IC90 [1]: > 100 µM

**Q.** Which IC50 [1] does the source give for O=C1c2ccccc2-c2nc3ccc(Cl)cc3c(-c3ccccc3)c21 here?
**A.** Its IC50 is over 100 µM.

**Q.** What about the IC90 [1] of the same compound?
**A.** The IC90 was over 100 µM.

**Q.** For N[C@@H]1CONC1=O [CYCLOSERINE], which IC50 [1] is on record?
**A.** Its IC50 is 12.5 µM.

**Q.** And the IC90 [1]?
**A.** Its IC90 is 13.5 µM.

**Q.** Which results are given for Clc1ccc2nc3c(c(-c4ccccc4)c2c1)-c1ccccc1C3?
**A.** IC50 [1]: > 100 µM; IC90 [1]: > 100 µM

**Q.** Which viability [2] does the source give for O=[N+]([O-])c1ccc2nc3c(c(-c4ccccc4)c2c1)CCCC3 here?
**A.** The viability was 25%.

**Q.** What about the viability [3] of the same compound?
**A.** Its viability is 63%.

**Q.** What about the viability [4] of the same compound?
**A.** The viability was 67%.

**Q.** What about the “fold change (FC)” value [5] of the same compound?
**A.** Its value is 1.72.

**Q.** And the “fold change (FC)” value [6]?
**A.** The value was 1.25.

**Q.** And the “fold change (FC)” value [7]?
**A.** Its value is 1.8.

**Q.** What about the Activity [8] of the same compound?
**A.** Its Activity is “Active”.

**Q.** What about the Activity [9] of the same compound?
**A.** Its Activity is “Active”.

**Q.** And the “growth inhibition (GI)” value [10]?
**A.** Its value is 52%.

**Q.** And the MIC [11]?
**A.** Its MIC is 12.5 µg/mL (≈ 41.1 µM).

**Q.** What about the IC50 [1] of the same compound?
**A.** The IC50 was 44.4 µM.

**Q.** What about the IC90 [1] of the same compound?
**A.** Its IC90 is over 100 µM.

**Q.** Which viability [2] does the source give for CO[C@H]1/C=C/O[C@@]2(C)Oc3c(C)c(O)c4c(O)c(c(/C=N/N5CCN(C)CC5)c(O)c4c3C2=O)NC(=O)/C(C)=C\C=C\[C@H](C)[C@H](O)[C@@H](C)[C@@H](O)[C@@H](C)[C@H](OC(C)=O)[C@@H]1C [RIFAMPIN] here?
**A.** Its viability is 78%.

**Q.** And the viability [3]?
**A.** The viability was 86%.

**Q.** What about the viability [4] of the same compound?
**A.** Its viability is 82%.

**Q.** What about the “fold change (FC)” value [5] of the same compound?
**A.** The value was 1.85.

**Q.** What about the “fold change (FC)” value [6] of the same compound?
**A.** Its value is 1.83.

**Q.** And the “fold change (FC)” value [7]?
**A.** Its value is 0.46.

**Q.** What about the CFU [12] of the same compound?
**A.** Its CFU is 39.

**Q.** And the MBC [12]?
**A.** The MBC was 1.56 µg/mL (≈ 1.9 µM).

**Q.** What about the “growth inhibition (GI)” value [10] of the same compound?
**A.** The value was 65%.

**Q.** What about the MIC [11] of the same compound?
**A.** The MIC was 0.049 µg/mL (≈ 0.0595 µM).

**Q.** What about the IC50 [1] of the same compound?
**A.** Its IC50 is 0.02 µM.

**Q.** And the IC90 [1]?
**A.** Its IC90 is 0.02 µM.
